From publication PMC9588738 (Cancer research, 2022)

What was measured:
[1] = biological target: T1, PELP1 (Homo sapiens, UniProt Q8IZL8); test: PELP1 degradation by Western blotting; type: cell-based; details: MCF7 cells, MG132 5 μM
Method in brief: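 ZR75 and MCF7 cells were exposed to graded test-compound concentrations for 24 h. For the proteasome arm, MCF7 cells received small molecule (10 μM, 4 and 6 h) or peptide (10 μM, 7 h), each ± MG132 (5 μM). Lysis used NP-40/Triton X-100 buffer with protease/phosphatase inhibitors and NEM. PELP1 was normalized to loading control, relative to untreated.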
Target sequence in this assay (Q8IZL8 whole entry): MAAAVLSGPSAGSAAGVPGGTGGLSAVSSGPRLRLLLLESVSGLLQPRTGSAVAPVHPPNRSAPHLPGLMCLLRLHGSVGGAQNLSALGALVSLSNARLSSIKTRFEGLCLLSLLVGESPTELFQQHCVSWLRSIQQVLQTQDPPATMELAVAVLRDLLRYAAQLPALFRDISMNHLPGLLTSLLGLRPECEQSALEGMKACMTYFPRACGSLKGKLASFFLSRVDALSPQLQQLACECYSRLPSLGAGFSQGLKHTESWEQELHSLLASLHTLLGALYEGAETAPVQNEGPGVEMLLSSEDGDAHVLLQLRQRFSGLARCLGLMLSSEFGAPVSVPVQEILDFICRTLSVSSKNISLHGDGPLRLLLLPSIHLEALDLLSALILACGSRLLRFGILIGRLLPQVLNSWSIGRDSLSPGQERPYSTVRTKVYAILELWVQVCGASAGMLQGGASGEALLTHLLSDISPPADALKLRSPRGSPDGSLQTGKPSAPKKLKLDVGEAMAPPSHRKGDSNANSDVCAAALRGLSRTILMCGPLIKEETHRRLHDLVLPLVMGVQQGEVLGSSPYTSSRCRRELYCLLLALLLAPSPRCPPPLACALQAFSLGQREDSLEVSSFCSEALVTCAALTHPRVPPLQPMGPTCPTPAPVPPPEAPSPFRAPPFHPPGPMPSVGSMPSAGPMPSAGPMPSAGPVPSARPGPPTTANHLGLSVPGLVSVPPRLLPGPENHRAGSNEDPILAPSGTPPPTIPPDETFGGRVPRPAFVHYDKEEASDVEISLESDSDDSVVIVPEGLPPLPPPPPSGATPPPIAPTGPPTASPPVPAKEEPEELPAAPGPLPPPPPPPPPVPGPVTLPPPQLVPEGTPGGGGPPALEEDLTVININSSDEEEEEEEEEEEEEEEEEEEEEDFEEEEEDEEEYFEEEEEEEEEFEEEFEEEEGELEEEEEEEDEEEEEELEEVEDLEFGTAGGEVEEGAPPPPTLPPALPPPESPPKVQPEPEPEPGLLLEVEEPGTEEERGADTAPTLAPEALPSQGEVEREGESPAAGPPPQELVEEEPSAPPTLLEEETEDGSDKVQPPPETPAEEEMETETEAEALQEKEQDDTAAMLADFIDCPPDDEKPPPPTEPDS

[2] = test system: ZR75-PELP1 cells; test: MTT cell viability assay, ZR75-PELP1 cells; type: cell-based, human
Method in brief: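 ZR75-PELP1 cells were treated with peptide every 3 days, and MTT absorbance was read at day 7 (n=3). A screen compared ZR75 with ZR75-PELP1 cells.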

[3] = test system: ZR75-PELP1 and MCF7-PELP1 cells; test: QCM chemotaxis cell migration assay; type: cell-based, human; details: 10 μM, 12 hours
[4] = test system: E2 mediated ERE reporter activation; test: ERE-luciferase reporter assay; type: cell-based, human; details: ZR75-PELP1 (PIP1) or ZR75 (SMIP34) cells
[5] = test system: MCF7-TamR and MCF7-LTLT BC model cells; test: Cell viability of therapy-resistant cells treated with PIP1; type: cell-based, human; details: 7 days
[6] = biological target: T1, PELP1; test: Biotin-Avidin pull-down assays; type: binding; details: Biotin-tagged peptides, ZR75 nuclear lysate
Target sequence in this assay (Q8IZL8 2-1130): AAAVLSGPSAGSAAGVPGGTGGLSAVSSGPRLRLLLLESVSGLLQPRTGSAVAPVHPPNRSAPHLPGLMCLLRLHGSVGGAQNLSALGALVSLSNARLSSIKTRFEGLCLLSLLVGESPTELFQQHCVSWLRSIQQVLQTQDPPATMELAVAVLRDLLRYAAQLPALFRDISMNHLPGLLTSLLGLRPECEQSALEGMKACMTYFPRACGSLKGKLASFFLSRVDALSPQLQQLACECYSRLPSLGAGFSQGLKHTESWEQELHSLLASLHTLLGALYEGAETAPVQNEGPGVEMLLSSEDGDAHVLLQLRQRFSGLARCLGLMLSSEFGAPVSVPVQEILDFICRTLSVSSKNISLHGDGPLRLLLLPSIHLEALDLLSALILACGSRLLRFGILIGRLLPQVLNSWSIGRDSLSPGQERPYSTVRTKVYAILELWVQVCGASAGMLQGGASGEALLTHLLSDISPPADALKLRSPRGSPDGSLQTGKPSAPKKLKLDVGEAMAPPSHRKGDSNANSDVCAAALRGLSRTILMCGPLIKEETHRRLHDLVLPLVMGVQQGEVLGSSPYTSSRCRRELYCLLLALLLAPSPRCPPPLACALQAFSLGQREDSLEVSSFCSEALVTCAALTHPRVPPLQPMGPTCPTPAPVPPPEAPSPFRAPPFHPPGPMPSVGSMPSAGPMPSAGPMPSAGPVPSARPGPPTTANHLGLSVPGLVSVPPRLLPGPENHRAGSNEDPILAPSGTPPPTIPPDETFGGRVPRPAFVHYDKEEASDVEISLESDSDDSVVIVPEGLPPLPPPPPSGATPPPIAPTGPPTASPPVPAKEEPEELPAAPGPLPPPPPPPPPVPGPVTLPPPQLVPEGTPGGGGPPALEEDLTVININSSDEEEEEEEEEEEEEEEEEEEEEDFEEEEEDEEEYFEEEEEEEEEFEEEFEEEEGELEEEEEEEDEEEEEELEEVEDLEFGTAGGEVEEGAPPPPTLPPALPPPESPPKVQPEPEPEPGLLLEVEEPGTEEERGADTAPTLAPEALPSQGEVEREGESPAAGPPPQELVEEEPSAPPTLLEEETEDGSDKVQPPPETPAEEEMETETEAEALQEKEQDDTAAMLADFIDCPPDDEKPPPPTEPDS

[7] = test system: PELP1-shRNA expressing ZR75 cells; test: MTT cell viability assay, PELP1 knockdown cells; type: cell-based, human; details: PELP1 knockdown vs control

PIP1: PELP1 inhibiting peptide with TAT signal; TAT-PIP1: GRKKRRQRRRGGMVEFRWSCPGRRKAKA (not fully specified; left off: Gal4 activation domain, end not stated, kept)
PELP1 degradation in presence of proteasome inhibitor MG132 [1]: attenuated PIP1 mediated degradation of PELP1
comparison of activity between hits in MTT assays [2]: more efficient anti-proliferative activity than PIP2
effect on PELP1-mediated proliferation ([2]; TAT-tagged peptides every 3 days, read at 7 days): significantly inhibited PELP1-mediated proliferation
cell migration [3]: significant decrease in the cell migration
E2 induced ERE reporter activity [4]: significantly decreased E2 mediated ERE reporter activation
effect on cell viability of therapy-resistant cells [5]: significantly reduced the cell viability
relative affinity to bind PELP1 (peptide pull-down) [6]: higher affinity to bind to PELP1 than PIP2
activity when PELP1 is knocked down [7]: substantially reduced the activity of PIP1
